Results as given in ChEMBL document CHEMBL2424625, “Synthesis and structure-activity relationships of novel indazolyl glucocorticoid receptor partial agonists” (Bioorg Med Chem Lett, 2013).
The source made the active and inactive calls. The calls are words filed in the database; no cut-off is given here.

What was measured:
[1] = biological target: T1, Glucocorticoid receptor (Homo sapiens) (UniProt P04150); experiment: Transrepression activity at glucocorticoid receptor in human A549 cells assessed as inhibition of PMA-stimulated AP1 response element by luciferase reporter gene assay relative to dexamethasone; format: cell-based
T1 sequence (whole entry): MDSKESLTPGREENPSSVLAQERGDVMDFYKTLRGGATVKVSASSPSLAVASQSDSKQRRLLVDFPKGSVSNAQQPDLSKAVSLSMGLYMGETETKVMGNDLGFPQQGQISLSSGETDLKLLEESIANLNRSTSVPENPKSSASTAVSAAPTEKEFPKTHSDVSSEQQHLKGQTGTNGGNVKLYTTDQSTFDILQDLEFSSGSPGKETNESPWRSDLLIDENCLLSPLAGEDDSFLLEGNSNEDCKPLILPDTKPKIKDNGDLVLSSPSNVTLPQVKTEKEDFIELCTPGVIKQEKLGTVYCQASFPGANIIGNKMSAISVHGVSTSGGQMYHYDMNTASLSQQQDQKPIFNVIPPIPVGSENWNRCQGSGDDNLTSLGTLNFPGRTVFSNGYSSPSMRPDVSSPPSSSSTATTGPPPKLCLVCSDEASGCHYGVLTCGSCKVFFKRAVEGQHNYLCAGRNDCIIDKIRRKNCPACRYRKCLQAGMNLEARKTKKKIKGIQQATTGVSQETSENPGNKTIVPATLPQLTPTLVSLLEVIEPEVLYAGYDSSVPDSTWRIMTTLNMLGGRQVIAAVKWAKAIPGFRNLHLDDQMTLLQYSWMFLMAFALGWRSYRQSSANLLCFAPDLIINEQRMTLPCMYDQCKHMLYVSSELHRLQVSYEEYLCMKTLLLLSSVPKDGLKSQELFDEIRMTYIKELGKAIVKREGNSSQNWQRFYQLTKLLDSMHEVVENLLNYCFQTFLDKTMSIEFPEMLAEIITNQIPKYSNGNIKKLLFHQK
Summary of the method: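 Transrepression of AP-1 was run in A549 lung epithelial cells. […] Values are means of two or more experiments in triplicate.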

[2] = biological target: T2, Glucocorticoid receptor (Homo sapiens, UniProt P04150); experiment: Transactivation activity at glucocorticoid receptor ligand binding domain (unknown origin) expressed in human Hela cells co-expressing GAL4 DNA binding domain assessed as NP-1-stimulated GRE activation by luciferase reporter gene assay; format: cell-based
T2 sequence (P04150 whole entry): T1 sequence (whole entry)

[3] = biological target: T3, Mineralocorticoid receptor (Homo sapiens, UniProt P08235); experiment: Agonist activity at mineralocorticoid receptor in human A549 cells by fluorescence assay; format: cell-based
T3 sequence (P08235 whole entry): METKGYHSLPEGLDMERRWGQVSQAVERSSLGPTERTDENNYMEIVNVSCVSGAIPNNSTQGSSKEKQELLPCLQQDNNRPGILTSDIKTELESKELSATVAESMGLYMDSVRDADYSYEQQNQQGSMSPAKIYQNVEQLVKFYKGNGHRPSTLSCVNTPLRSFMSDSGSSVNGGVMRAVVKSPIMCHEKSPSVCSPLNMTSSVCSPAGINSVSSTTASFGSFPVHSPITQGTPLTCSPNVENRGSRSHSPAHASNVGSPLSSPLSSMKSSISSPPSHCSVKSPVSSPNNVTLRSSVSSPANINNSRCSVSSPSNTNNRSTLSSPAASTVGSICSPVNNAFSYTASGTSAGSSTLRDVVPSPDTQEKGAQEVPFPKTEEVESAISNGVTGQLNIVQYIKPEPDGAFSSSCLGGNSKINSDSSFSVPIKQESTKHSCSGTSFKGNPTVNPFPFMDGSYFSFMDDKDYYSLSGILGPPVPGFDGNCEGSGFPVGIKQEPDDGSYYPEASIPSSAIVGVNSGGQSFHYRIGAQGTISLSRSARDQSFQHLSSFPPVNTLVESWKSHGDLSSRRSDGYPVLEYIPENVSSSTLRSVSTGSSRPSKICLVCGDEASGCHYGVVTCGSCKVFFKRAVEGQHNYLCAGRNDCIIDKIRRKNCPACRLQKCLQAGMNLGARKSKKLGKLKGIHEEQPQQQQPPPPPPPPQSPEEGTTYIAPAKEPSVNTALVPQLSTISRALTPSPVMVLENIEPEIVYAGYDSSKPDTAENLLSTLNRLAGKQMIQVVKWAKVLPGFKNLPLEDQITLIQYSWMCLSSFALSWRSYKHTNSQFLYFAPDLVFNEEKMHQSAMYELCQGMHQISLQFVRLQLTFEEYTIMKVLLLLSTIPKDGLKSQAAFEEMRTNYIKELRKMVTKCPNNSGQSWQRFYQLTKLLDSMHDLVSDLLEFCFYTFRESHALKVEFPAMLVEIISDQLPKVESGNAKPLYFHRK
Summary of the method: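 A549 cells were run in MR agonist mode with aldosterone as positive control. EC50 was reported with % maximal efficacy, as means of duplicate experiments.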

[4] = biological target: T4, Androgen receptor (Homo sapiens, UniProt P10275); experiment: Binding affinity to androgen receptor (unknown origin) by fluorescence assay
T4 sequence (P10275 whole entry): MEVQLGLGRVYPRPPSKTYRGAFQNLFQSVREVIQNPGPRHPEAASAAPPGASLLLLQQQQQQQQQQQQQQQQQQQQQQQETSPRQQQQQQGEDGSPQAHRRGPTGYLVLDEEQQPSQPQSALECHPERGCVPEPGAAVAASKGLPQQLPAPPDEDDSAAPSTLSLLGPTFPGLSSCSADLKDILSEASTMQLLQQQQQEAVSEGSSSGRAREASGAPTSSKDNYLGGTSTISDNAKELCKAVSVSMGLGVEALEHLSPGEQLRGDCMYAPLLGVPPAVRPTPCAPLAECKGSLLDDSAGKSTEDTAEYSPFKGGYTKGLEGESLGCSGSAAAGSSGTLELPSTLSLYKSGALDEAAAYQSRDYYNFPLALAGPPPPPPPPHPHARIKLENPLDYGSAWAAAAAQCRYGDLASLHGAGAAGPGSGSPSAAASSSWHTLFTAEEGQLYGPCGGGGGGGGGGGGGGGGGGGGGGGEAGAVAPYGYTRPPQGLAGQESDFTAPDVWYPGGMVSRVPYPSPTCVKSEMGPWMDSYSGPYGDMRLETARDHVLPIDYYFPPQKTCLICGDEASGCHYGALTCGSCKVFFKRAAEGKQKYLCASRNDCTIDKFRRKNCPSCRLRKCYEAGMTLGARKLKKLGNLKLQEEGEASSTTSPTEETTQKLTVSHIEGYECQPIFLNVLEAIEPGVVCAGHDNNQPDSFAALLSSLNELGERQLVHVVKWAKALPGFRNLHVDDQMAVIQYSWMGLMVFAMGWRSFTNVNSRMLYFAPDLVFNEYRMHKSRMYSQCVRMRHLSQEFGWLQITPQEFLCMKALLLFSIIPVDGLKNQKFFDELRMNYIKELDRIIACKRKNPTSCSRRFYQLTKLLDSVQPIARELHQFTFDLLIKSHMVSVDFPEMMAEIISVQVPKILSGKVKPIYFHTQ
Summary of the method: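 Fluorescence polarization competition between test compound and a fluorescently labeled ligand for binding to full-length receptor or its ligand binding domain. IC50 was fit to the signal by four-parameter logistic equation. Ki = IC50/(1 + ligand concentration/Kd) (Cheng–Prusoff).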

[5] = biological target: T1, Glucocorticoid receptor (Homo sapiens); experiment: Partial agonist activity at glucocorticoid receptor (unknown origin) by fluorescence assay

| Efficacy [1] [%] | EC50 [2] [µM] | IC50 [3] [µM] | Ki [4] [µM] | Activity [5] | SMILES |
| --- | --- | --- | --- | --- | --- |
| 91 | 0.129 | > 5 | > 5 |  | CC(C)(CNC(=O)CC(F)(F)F)[C@@H](c1ccccc1)c1ccc2c(cnn2-c2ccc(F)cc2)c1 |
| 74 | 0.202 | > 5 | > 5 | Active | CC(C)(CNS(=O)(=O)CC(F)(F)F)[C@@H](c1ccccc1)c1ccc2c(cnn2-c2ccc(F)cc2)c1 |
| 74 | 0.429 | > 5 | > 5 | Active | CC(C)(C)NC(=O)NCC(C)(C)[C@@H](c1ccccc1)c1ccc2c(cnn2-c2ccc(F)cc2)c1 |
